In PMC3991427 (Angewandte Chemie (International ed. in English), 2014):

Test system: MCF-7 breast cancer cells
Type: cell-based
Details: broad compound screen at 10 μM, compared with (+)-21
In short: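 Single-concentration screen: each test compound at 10 μM, run in parallel against MCF-7 breast cancer cells and non-tumorigenic MCF-10A breast cells. The assay is proliferation-based, and the read-out is relative cell number after treatment, expressed as a percentage. Selectivity is judged by comparing the MCF-7 response with the MCF-10A response.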

SMILES | inhibition of cell proliferation / cell growth (in words)
c1ccsc1 [compound 28, thiophene] | did not inhibit cell growth
c1ccc2sccc2c1 [compound 29, benzothiophene] | did not inhibit cell growth
